Source: ChEMBL document CHEMBL5576140, “Computational Design of Pore-Forming Peptides with Potent Antimicrobial and Anticancer Activities” (J Med Chem, 2024)
The source made the active and inactive calls. The rule behind the calls is not given here.

Experiments:
Staphylococcus aureus [1] = experiment: Antimicrobial activity against Staphylococcus aureus NE163 harboring single transposon insertion mutation in aureolysin at 30 uM incubated for 18 hrs relative to control; assay type: functional
How it was run: (§1)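 CA-MRSA USA300 LAC derivative JE2 and single transposon insertion mutants derived from JE2, each lacking an extracellular protease gene, were exposed to peptides up to 30 μM. The read-out was percent growth inhibition. Peptides were dissolved in PBS, and tests were run in triplicate.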

Staphylococcus aureus [2] = experiment: Depolarization of cytoplasmic membrane in Staphylococcus aureus ATCC 12600 at MIC measured for 45 mins by DiSC3-(5) dye based assay; assay type: functional, organism-based
How it was run: (§2)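 Bacteria loaded with membrane-potential dye DiSC3-(5), then treated with peptide at its MIC for the respective strain; depolarization read as rise in dye fluorescence; polymyxin B and levofloxacin as reference antibiotics.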

Acinetobacter baumannii [3] = experiment: Antimicrobial activity against colistin/meropenem-resistant Acinetobacter baumannii GSAB 164 incubated for 18 to 20 hrs by broth microdilution assay; assay type: functional; details: time 18-20 hrs
How it was run: (§3)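 Broth microdilution assay. MIC was taken as the lowest peptide concentration that inhibited visible growth of the bacteria. Peptides were dissolved in PBS, and experiments were run in triplicate.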

Acinetobacter baumannii [4] = experiment: Anti-infective activity against Acinetobacter baumannii ATCC 19606 infected in neutropenic CD-1 mouse deep thigh infection model assessed as reduction in bacterial load at 0.17 mg/kg, ip measured after 4 days; assay type: functional, organism-based; details: time 4.0 day
How it was run: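 Neutropenic mice infected intramuscularly in right thigh with 10⁶ cells per mL A. baumannii ATCC 19606; single intraperitoneal peptide dose at 10× MIC; bacterial load determined 4 days after treatment (euthanized day 8); n = 6 per group from three inocula; one-way ANOVA with Dunnett's test versus untreated.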

Mus musculus [5] = experiment: Induction of wound healing activity in immunosuppressed Balb/c mouse excisional dorsal wound infection model infected with Acinetobacter baumannii NCTC 13301 assessed as decrease in serocellular crust at about 10 mg/kg treated for 7 days once daily measured after 20 days; assay type: functional, organism-based; details: time 20.0 day
Escherichia coli [6] = experiment: Depolarization of cytoplasmic membrane in Escherichia coli ATCC 11775 at MIC measured for 45 mins by DiSC3-(5) dye based assay; assay type: functional, organism-based; how it was run: as §2
Acinetobacter baumannii [7] = experiment: Induction of outer membrane permeabilization in Acinetobacter baumannii ATCC 19606 measured for 20 mins by NPN uptake assay; assay type: functional, organism-based
[8] = Stability in human serum assessed as half life at 10 mg/ml by UPLC-MS analysis; assay type: ADME, cell-free
How it was run: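 Peptides dissolved in PBS and incubated in 25% human serum. Intact peptide remaining followed over time to at least 6 h; half-life taken as time to 50% stability.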

Staphylococcus aureus [9] = experiment: Antimicrobial activity against Staphylococcus aureus NE934 harboring single transposon insertion mutation in staphopain B at 30 uM incubated for 18 hrs relative to control; assay type: functional; how it was run: as §1
Enterococcus faecium = experiment: Depolarization of cytoplasmic membrane in Enterococcus faecium ATCC 700221 at MIC measured for 45 mins by DiSC3-(5) dye based assay; assay type: functional, organism-based; how it was run: as §2
Staphylococcus aureus [10] = experiment: Antimicrobial activity against Staphylococcus aureus NE1740 harboring single transposon insertion mutation in staphopain A at 30 uM incubated for 18 hrs relative to control; assay type: functional; how it was run: as §1
[11] = Toxicity against reconstructed human skin model assessed as irritation at 50 uM incubated for 1 hr followed by compound washout measured after 42 hrs by MTT assay; assay type: tissue-based, Skin of body
How it was run: (§4)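 Reconstructed human epidermis with stratum corneum, per OECD TG 439 skin irritation guideline. Tissues exposed 1 h to peptide at 50 μM, then 42 h post-treatment incubation. Viability read by MTT. Controls were SDS and melittin.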

Acinetobacter baumannii [12] = experiment: Depolarization of cytoplasmic membrane in Acinetobacter baumannii ATCC 19606 at MIC measured for 45 mins by DiSC3-(5) dye based assay; assay type: functional, organism-based; how it was run: as §2
Pseudomonas aeruginosa [13] = experiment: Depolarization of cytoplasmic membrane in Pseudomonas aeruginosa PAO1 at MIC measured for 45 mins by DiSC3-(5) dye based assay; assay type: functional, organism-based; how it was run: as §2
Lipid bilayer = experiment: Induction of pore formation in POPC/POPG SLBs at 1 uM measured for 2 hrs by real-time AFM analysis; details: filed as activator
How it was run: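 Real-time AFM topography of supported lipid bilayers of POPC:POPG 1:1 mol/mol, checked defect-free and vesicle-free before peptide addition. P:L 1:500, final peptide 1 μM. Images at 1 × 1 μm², 400 × 400 nm² and 200 × 200 nm², height scale 2 nm. Pores followed over 2 h.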

[14] = Toxicity against reconstructed human skin model assessed as tissue viability at 50 uM incubated for 1 hr followed by compound washout measured after 42 hrs by MTT assay; assay type: tissue-based, Skin of body; details: read-out: Activity; how it was run: as §4
[15] = Toxicity in immunosuppressed Balb/c mouse excisional dorsal wound infection model infected with Acinetobacter baumannii NCTC 13301 assessed as decrease in animal survival at about 10 mg/kg treated for 7 days once daily measured after 45 days; assay type: organism-based; details: in vivo, 1080 h, time 45 day
Klebsiella pneumoniae [16] = experiment: Induction of outer membrane permeabilization in Klebsiella pneumoniae ATCC 13883 measured for 20 mins by NPN uptake assay; assay type: functional, organism-based
How it was run: (§5)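 Outer-membrane permeabilization of Gram-negative bacteria read as rise in fluorescence of the lipophilic dye NPN, which enters only when outer-membrane integrity is compromised. Peptides applied at their MIC against the respective strain; polymyxin B and levofloxacin as reference antibiotics. Triplicates.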

Staphylococcus aureus [17] = experiment: Antimicrobial activity against Staphylococcus aureus NE1506 harboring single transposon insertion mutation in V8 protease at 30 uM incubated for 18 hrs relative to control; assay type: functional; how it was run: as §1
[18] = Toxicity in immunosuppressed Balb/c mouse excisional dorsal wound infection model infected with Acinetobacter baumannii NCTC 13301 assessed as body weight loss at about 10 mg/kg treated for 7 days once daily measured after 45 days; assay type: organism-based; details: in vivo, 1080 h, time 45 day
How it was run: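 Excisional dorsal wound model in immunosuppressed mice infected with 5 × 10⁴ cells per mL of A. baumannii. Treated, PBS-treated and untreated groups were compared. Body weight and survival were followed for 45 days.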

Escherichia coli [19] = experiment: Antimicrobial activity against Escherichia coli TOP10 at pH 6 to 8; assay type: functional, organism-based
How it was run: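 E. coli TOP10 broth microdilution with growth medium at pH 8 and pH 6; MIC taken as lowest concentration inhibiting visible growth.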

Mus musculus [20] = experiment: Induction of wound healing activity in immunosuppressed Balb/c mouse excisional dorsal wound infection model infected with Acinetobacter baumannii NCTC 13301 assessed as reduction in necrosis of epidermal tissue at wound edges at about 10 mg/kg treated for 7 days once daily; assay type: functional, organism-based; details: time 7.0 day
Acinetobacter baumannii [21] = experiment: Antimicrobial activity against Acinetobacter baumannii CIP7010 incubated for 16 to 20 hrs; assay type: functional; details: time 16-20 hrs; how it was run: as §3
Escherichia coli [22] = experiment: Induction of outer membrane permeabilization in Escherichia coli ATCC 11775 measured for 20 mins by NPN uptake assay; assay type: functional, organism-based
Mus musculus [23] = experiment: Induction of wound healing activity in immunosuppressed Balb/c mouse excisional dorsal wound infection model infected with Acinetobacter baumannii NCTC 13301 assessed as reduction in wound expansion at about 10 mg/kg treated for 7 days once daily; assay type: functional, organism-based; details: time 7.0 day
Escherichia coli [24] = experiment: Antimicrobial activity against Escherichia coli ATCC 25922 incubated for 18 to 20 hrs by broth microdilution assay; assay type: functional; details: time 18-20 hrs; how it was run: as §3
[25] = Hemolytic activity against human RBC incubated for 1 hr by microplate reader analysis; assay type: toxicity, cell-based, Erythrocyte; details: red blood cells (erythrocytes)
How it was run: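 Human red blood cells exposed to peptides up to 50 μM; hemolysis measured, IC50 derived where reached.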

Pseudomonas aeruginosa [26] = experiment: Induction of outer membrane permeabilization in Pseudomonas aeruginosa PAO1 measured for 20 mins by NPN uptake assay; assay type: functional, organism-based; how it was run: as §5
[27] = Toxicity in neutropenic CD-1 mouse deep thigh infection model infected with Acinetobacter baumannii ATCC 19606 assessed as body weight change at 0.17 mg/kg, ip measured after 4 days; assay type: organism-based; details: in vivo, 96 h, time 4 day
How it was run: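 Neutropenic mice infected intramuscularly in the right thigh with 10⁶ cells per mL of A. baumannii ATCC 19606. […] Body weight monitored for toxicity. Euthanasia 4 days post-infection (day 8). n = 6 per group, from three inocula.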

Klebsiella pneumoniae [28] = experiment: Depolarization of cytoplasmic membrane in Klebsiella pneumoniae ATCC 13883 at MIC measured for 45 mins by DiSC3-(5) dye based assay; assay type: functional, organism-based; how it was run: as §2

Substance: H-KKKKLKKILKKLFQFINQLDNQLQDIKKKK-NH2
- inhibition at 30 µM (Staphylococcus aureus [1]): < 45%
- Activity (Staphylococcus aureus [2]): Active
- MIC (Acinetobacter baumannii [3]): 1 µM
- Activity (Acinetobacter baumannii [4]): inactive
- Activity (Mus musculus [5]): inactive
- Activity (Escherichia coli [6]): Active
- Activity (Acinetobacter baumannii [7]): inactive
- half-life at 10 mg/ml [8]: > 6 h
- inhibition at 30 µM (Staphylococcus aureus [9]): < 45%
- Activity (Enterococcus faecium): Active
- inhibition at 30 µM (Staphylococcus aureus [10]): < 45%
- Activity [11]: Non-Toxic
- Activity (Acinetobacter baumannii [12]): Active
- Activity (Pseudomonas aeruginosa [13]): Active
- Activity (Lipid bilayer): Active
- viability at 1 h, 50 µM [14]: 100%
- Activity [15]: Toxic
- Activity (Klebsiella pneumoniae [16]): Active
- inhibition at 30 µM (Staphylococcus aureus [17]): < 45%
- Activity [18]: Toxic
- Activity (Escherichia coli [19]): Active
- Activity (Mus musculus [20]): Active
- MIC (Acinetobacter baumannii [21]): 0.5 µM
- Activity (Escherichia coli [22]): Active
- Activity (Mus musculus [23]): Active
- MIC (Escherichia coli [24]): 1 µM
- IC50 at 1 h [25]: > 50 µM
- Activity (Pseudomonas aeruginosa [26]): Active
- Activity [27]: Non-Toxic
- Activity (Klebsiella pneumoniae [28]): Active
